In ChEMBL document CHEMBL1125896, “2-(oxadiazolyl)- and 2-(thiazolyl)imidazo[1,2-a]pyrimidines as agonists and inverse agonists at benzodiazepine receptors” (J Med Chem, 1991):
pIC50: −log10 of the molar value.

Assays:
[1] = biological target: GABA-A receptor; anion channel; test: Binding affinity towards benzodiazepine receptor by the displacement of [3H]flunitrazepam from rat brain preparations.
Rattus norvegicus [2] = test: Minimum effective dose on oral administration; type: functional; conditions: read-out: MED
Method in brief: (§1)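 Food-motivated conflict test in trained Lister rats: five alternating 4-min FI30 unpunished and five 3-min FR5 punished components. Dosing po 30 min before testing, first at 50 mg/kg in four rats, then at decreasing doses (20, 10, 5, 2, 1 mg/kg) if active. MED is the dose giving a significant rise in punished responding (Mann-Whitney U).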

Mus musculus [3] = organism: Mus musculus; test: Dose of leptazol-inducing tonic seizures in CD-1 mice was determined and represented as ED50; type: functional
Mus musculus [4] = organism: Mus musculus; test: Sedative/muscle relaxant effects in male CD-1 mice was assessed with a Ugo Basile rotating drum and the dose causing 50% decrease in time (ED50) was evaluated; type: functional
Method in brief: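 Rotating drum of 3 cm diameter at 16 rev/min; time on drum recorded 1 h after dosing. Mean for groups of 10 mice expressed as percentage of control group mean.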

Rattus norvegicus [5] = test: Compound was tested for conflict antagonism of chlordiazepoxide (CDZP) at 10 mg/kg orally.; type: functional; conditions: po, read-out: MED
Method in brief: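 Food-motivated conflict test in trained Lister rats: test compound given po with 10 mg/kg po chlordiazepoxide. Effect compared with chlordiazepoxide alone in the same rats in separate assays. Schedule of five alternating 4-min FI30 unpunished and five 3-min FR5 punished components.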

Rattus norvegicus [6] = test: Compound was tested for the minimum effective dose (MED) on oral administration; value ranges from 2-5 mg/Kg; type: functional; conditions: read-out: MED; method in brief: as §1
Mus musculus [7] = test: Intraperitoneal dose of leptazol-inducing tonic seizures in CD-1 mice was determined and represented as ED50; type: functional; conditions: ip
Rattus norvegicus [8] = test: Compound was tested for the minimum effective dose (MED) on oral administration; value ranges from 10-50 mg/Kg; type: functional; conditions: read-out: MED; method in brief: as §1
Rattus norvegicus [9] = test: Compound was tested for the minimum effective dose (MED) on oral administration; value ranges from 1-2 mg/Kg; type: functional; conditions: read-out: MED; method in brief: as §1
Mus musculus [10] = organism: Mus musculus; test: The dose of leptazol-inducing tonic seizures in CD-1 mice was determined and represented as ED50.; type: functional
Mus musculus [11] = organism: Mus musculus; test: Sedative/muscle relaxant effects in male CD-1 mice was assessed with a Ugo Basile rotating drum and the dose causing 50% decrease in time (ED50) was calculated.; type: functional
Method in brief: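 Male CD-1 mice, groups of 10, were placed on a rotating drum (3 cm diameter, 16 rev/min) 1 h after dosing and their time on the drum was recorded. The group mean was expressed as a percentage of the control group mean. The dose giving a 50% decrease came from best-fit lines through at least three dose-effect points, with 95% confidence limits by Litchfield and Wilcoxon.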

Row | Structure (SMILES) | pIC50 [1] | minimal effective dose (Rattus norvegicus [2]) [mg/kg] | further results
1 | CCc1c(OC)nc2nc(-c3cc(C)[nH]n3)cn2c1C | 5.30 | > 50 | –
2 | CCc1c(OC)nc2nc(-c3nnc(C)o3)cn2c1C | – | 2 | ED50 (Mus musculus [3]): 20 mg/kg; ED50 (Mus musculus [4]): > 200 mg/kg
3 | COc1nc2nc(-c3nc(C)cs3)cn2c2c1CCCC2 | 7.66 | > 50 | minimal effective dose (Rattus norvegicus [5]): > 50 mg/kg
4 | CCc1c(OC)nc2nc(-c3nnco3)cn2c1C | 5.00 | > 50 | –
5 | CCc1c(OC)nc2nc(-c3n[nH]c(C)n3)cn2c1C | < 5.00 | > 50 | –
6 | CCc1csc(-c2cn3c(C)c(CC)c(OC)nc3n2)n1 | 6.66 | 50 | minimal effective dose (Rattus norvegicus [5]): 50 mg/kg
7 | CCOC(=O)c1csc(-c2cn3c(C)c(CC)c(OC)nc3n2)n1 | 5.55 | > 50 | –
8 | CCc1c(SC)nc2nc(-c3nc(C)cs3)cn2c1C | 7.10 | > 50 | minimal effective dose (Rattus norvegicus [5]): 50 mg/kg
9 | CCc1c(OC)nc2nc(-c3nnc(C)s3)cn2c1C | < 5.00 | – | minimal effective dose (Rattus norvegicus [6]): 2 mg/kg
10 | CCCc1c(OC)nc2nc(-c3nc(C)cs3)cn2c1C | 7.00 | > 50 | minimal effective dose (Rattus norvegicus [5]): 50 mg/kg
11 | CCCc1nnc(-c2cn3c(C)c(CC)c(OC)nc3n2)o1 | < 5.00 | 50 | –
12 | C=CCc1c(OC)nc2nc(-c3noc(C)n3)cn2c1C | 6.25 | 10 | –
13 | C/C=C/c1c(OC)nc2nc(-c3nnc(C)o3)cn2c1C | < 5.00 | > 50 | –
14 | CCc1c(OC)nc2nc(-c3nc(C)cs3)cn2c1C | 6.95 | > 50 | minimal effective dose (Rattus norvegicus [5]): 10 mg/kg; ED50 (Mus musculus [7]): 1.7 mg/kg
15 | CCc1c(SC)nc2nc(-c3nnc(C)o3)cn2c1C | 6.49 | 5 | –
16 | CCc1c(OC)nc2nc(-c3nc(C)c(C)s3)cn2c1C | 5.60 | > 50 | minimal effective dose (Rattus norvegicus [5]): > 50 mg/kg
17 | CCc1c(SC)nc2nc(-c3noc(C)n3)cn2c1C | 6.80 | 2 | –
18 | CCc1nnc(-c2cn3c(C)c(CC)c(OC)nc3n2)o1 | < 5.00 | 50 | –

Row | Structure (SMILES) | pIC50 [1] | minimal effective dose (Rattus norvegicus [2]) [mg/kg] | further results
19 | CCc1c(OC)nc2nc(-c3nccs3)cn2c1C | 6.70 | – | minimal effective dose (Rattus norvegicus [5]): 10 mg/kg
20 | CCc1c(OC)nc2nc(-c3noc(C)n3)c(Cl)n2c1C | 5.00 | 10 | –
21 | CCc1c(OC)nc2nc(-c3cnco3)cn2c1C | 5.60 | > 50 | –
22 | CCc1c(OC)nc2nc(-c3cc(C)no3)cn2c1C | 5.35 | 50 | –
23 | CCc1c(OC)nc2nc(-c3nnc(C(F)(F)F)o3)cn2c1C | < 5.00 | – | minimal effective dose (Rattus norvegicus [8]): 10 mg/kg
24 | COc1nc2nc(-c3nnc(C)o3)cn2c2c1CCCC2 | 5.49 | > 50 | –
25 | C=CCc1c(OC)nc2nc(-c3nc(C)cs3)cn2c1C | 7.00 | > 50 | minimal effective dose (Rattus norvegicus [5]): > 50 mg/kg
26 | C=CCc1c(OC)nc2nc(-c3nnc(C)o3)cn2c1C | 5.60 | 10 | –
27 | CCc1c(OC)nc2nc(-c3noc(C(F)(F)F)n3)cn2c1C | – | – | ED50 (Mus musculus [4]): > 200 mg/kg; minimal effective dose (Rattus norvegicus [9]): 1 mg/kg; ED50 (Mus musculus [10]): 70 mg/kg
28 | CCc1c(OC)nc2nc(-c3nnc(-c4ccccc4)o3)cn2c1C | < 5.00 | > 50 | –
29 | CCCc1c(OC)nc2nc(-c3nnc(C)o3)cn2c1C | 5.10 | 10 | –
30 | CCc1c(OC)nc2nc(-c3nc(C)no3)cn2c1C | 6.20 | 5 | ED50 (Mus musculus [3]): 14 mg/kg; ED50 (Mus musculus [4]): > 100 mg/kg
31 | CCc1c(OC)nc2nc(-c3nc(C(F)(F)F)cs3)cn2c1C | 5.70 | > 50 | minimal effective dose (Rattus norvegicus [5]): > 50 mg/kg
32 | CCCc1c(OC)nc2nc(-c3noc(C)n3)cn2c1C | 5.80 | 5 | ED50 (Mus musculus [3]): 13 mg/kg; ED50 (Mus musculus [4]): 16.5 mg/kg
33 | CCc1c(OC)nc2nc(-c3noc(C)n3)c(Br)n2c1C | 5.00 | 10 | –
34 | CNC1=Nc2ccc(Cl)cc2C(c2ccccc2)=[N+]([O-])C1 [CHLORDIAZEPOXIDE] | – | 2 | ED50 (Mus musculus [11]): 6.8 mg/kg; ED50 (Mus musculus [10]): 1.9 mg/kg
35 | CCc1c(OC)nc2nc(-c3noc(C)n3)cn2c1C [FASIPLON] | 6.30 | – | ED50 (Mus musculus [3]): 7.4 mg/kg; ED50 (Mus musculus [4]): 17 mg/kg; minimal effective dose (Rattus norvegicus [6]): 2 mg/kg
36 | COc1nc2nc(-c3noc(C)n3)cn2c2c1CCCC2 [TANIPLON] | 6.25 | 5 | ED50 (Mus musculus [3]): 55 mg/kg; ED50 (Mus musculus [4]): > 100 mg/kg
